Measurements taken from ChEMBL document CHEMBL1764997, “(Z)-3-butylidenephthalide from Ligusticum porteri , an α-glucosidase inhibitor” (J Nat Prod, 2011).
Values belong to the compound of their own block, whether it stands above or below them. Calls of active or inactive are those of the source. The rule behind the calls is not given here.

Columns and labels:
[1] = molecular target: Alpha-glucosidase MAL62 (Saccharomyces cerevisiae) (UniProt P07265); assay: Inhibition of yeast alpha-glucosidase assessed as inhibition of p-nitrophenyl-alpha-D-glucopyranoside substrate hydrolysis after 35 mins by spectroscopy
Sequence of Alpha-glucosidase MAL62 (Saccharomyces cerevisiae) (P07265 whole entry): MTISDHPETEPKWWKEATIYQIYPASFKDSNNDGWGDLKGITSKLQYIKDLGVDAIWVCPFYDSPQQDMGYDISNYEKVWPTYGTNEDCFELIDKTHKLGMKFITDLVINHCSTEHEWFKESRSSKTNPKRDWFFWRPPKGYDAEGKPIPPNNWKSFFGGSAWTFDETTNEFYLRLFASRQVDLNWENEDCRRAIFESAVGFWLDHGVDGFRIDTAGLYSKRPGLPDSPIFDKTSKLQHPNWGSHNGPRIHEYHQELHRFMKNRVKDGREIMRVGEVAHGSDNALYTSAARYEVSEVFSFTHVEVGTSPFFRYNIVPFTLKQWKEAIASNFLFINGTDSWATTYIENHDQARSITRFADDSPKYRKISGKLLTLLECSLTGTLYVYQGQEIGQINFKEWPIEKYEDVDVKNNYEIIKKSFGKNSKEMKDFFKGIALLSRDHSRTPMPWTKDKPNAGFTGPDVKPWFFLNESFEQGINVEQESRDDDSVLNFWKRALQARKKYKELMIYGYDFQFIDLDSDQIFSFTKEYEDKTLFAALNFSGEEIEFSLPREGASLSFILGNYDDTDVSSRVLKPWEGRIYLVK

Mus musculus [2] = organism: Mus musculus; assay: Antidiabetic activity in streptozotocin-induced diabetic ICR mouse assessed as lowering of blood glucose level by oral sucrose tolerance test; format: functional, organism-based
In short: (§1)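 NAD (40 mg/kg ip) then STZ (100 mg/kg ip, 15 min later) diabetic male ICR mice, glucose >140 mg/dL after 7 days. Animals fasted 12 h, dosed orally in 0.05% Tween 80/saline, and given oral sucrose 2 g/kg 30 min later.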

Mus musculus [3] = assay: Antidiabetic activity in streptozotocin-induced diabetic ICR mouse assessed as change in blood glucose level at 5 mg/kg after 0.5 hr by oral sucrose tolerance test (RVb= 56 %); format: functional; in short: as §1
Mus musculus [4] = assay: Antidiabetic activity in streptozotocin-induced diabetic ICR mouse assessed as change in blood glucose level at 5 mg/kg after 1 hr by oral sucrose tolerance test (RVb= 11.4 %); format: functional; in short: as §1
Mus musculus [5] = assay: Antidiabetic activity in streptozotocin-induced diabetic ICR mouse assessed as change in blood glucose level at 5 mg/kg after 1.5 hrs by oral sucrose tolerance test (RVb= 6.1 %); format: functional; in short: as §1
Mus musculus [6] = assay: Antidiabetic activity in streptozotocin-induced diabetic ICR mouse assessed as change in blood glucose level at 5 mg/kg after 2 hrs by oral sucrose tolerance test (RVb= -4.3 %); format: functional; in short: as §1
Mus musculus [7] = assay: Antihyperglycemic activity in po dosed diabetic KK-Ay mouse model; format: functional, organism-based
Rattus norvegicus [8] = assay: Hypoglycemic activity in rat assessed as decrease in plasma glucose at 5 mg/kg, iv; format: functional, organism-based; set-up: dose 5 mg/kg
Rattus norvegicus [9] = assay: Hypoglycemic activity in rat assessed as increase in insulin concentration at 5 mg/kg, iv; format: functional, organism-based; set-up: dose 5 mg/kg
L6 = assay: Hypoglycemic activity in rat L6 myotubes assessed as increase in 2-deoxyglucose transport at 25 uM relative to control; format: functional
Mus musculus [10] = assay: Antihyperglycemic activity in ICR mouse assessed as change in blood glucose level at 10 mg/kg after 0.5 hr by oral glucose tolerance test (RVb= 59 %); format: functional
Mus musculus [11] = assay: Antihyperglycemic activity in ICR mouse assessed as change in blood glucose level at 10 mg/kg after 1 hr by oral glucose tolerance test (RVb= 1.5 %); format: functional
Mus musculus [12] = assay: Antihyperglycemic activity in ICR mouse assessed as change in blood glucose level at 10 mg/kg after 1.5 hrs by oral glucose tolerance test (RVb= 2.5 %); format: functional
Mus musculus [13] = assay: Antihyperglycemic activity in ICR mouse assessed as change in blood glucose level at 10 mg/kg after 2 hrs by oral glucose tolerance test (RVb= -12 %); format: functional
Mus musculus [14] = assay: Antidiabetic activity in streptozotocin-induced diabetic ICR mouse assessed as change in blood glucose level at 10 mg/kg after 0.5 hr by oral glucose tolerance test (RVb= 51.9 %); format: functional
Mus musculus [15] = assay: Antidiabetic activity in streptozotocin-induced diabetic ICR mouse assessed as change in blood glucose level at 10 mg/kg after 1 hr by oral glucose tolerance test (RVb= 10.3 %); format: functional
Mus musculus [16] = assay: Antidiabetic activity in streptozotocin-induced diabetic ICR mouse assessed as change in blood glucose level at 10 mg/kg after 1.5 hrs by oral glucose tolerance test (RVb= 0.005 %); format: functional
Mus musculus [17] = assay: Antidiabetic activity in streptozotocin-induced diabetic ICR mouse assessed as change in blood glucose level at 10 mg/kg after 2 hrs by oral glucose tolerance test (RVb= -12.9 %); format: functional
Mus musculus [18] = assay: Antihyperglycemic activity in ICR mouse assessed as change in blood glucose level at 20 mg/kg after 0.5 hr by oral glucose tolerance test (RVb= 59 %); format: functional
Mus musculus [19] = assay: Antihyperglycemic activity in ICR mouse assessed as change in blood glucose level at 20 mg/kg after 1 hr by oral glucose tolerance test (RVb= 1.5 %); format: functional
Mus musculus [20] = assay: Antihyperglycemic activity in ICR mouse assessed as change in blood glucose level at 20 mg/kg after 1.5 hrs by oral glucose tolerance test (RVb= 2.5 %); format: functional
Mus musculus [21] = assay: Antihyperglycemic activity in ICR mouse assessed as change in blood glucose level at 20 mg/kg after 2 hrs by oral glucose tolerance test (RVb= -12 %); format: functional
Mus musculus [22] = assay: Antidiabetic activity in streptozotocin-induced diabetic ICR mouse assessed as change in blood glucose level at 31.2 mg/kg after 0.5 hr by oral glucose tolerance test (RVb= 51.9 %); format: functional
Mus musculus [23] = assay: Antidiabetic activity in streptozotocin-induced diabetic ICR mouse assessed as change in blood glucose level at 56.2 mg/kg after 0.5 hr by oral glucose tolerance test (RVb= 51.9 %); format: functional
Mus musculus [24] = assay: Antidiabetic activity in streptozotocin-induced diabetic ICR mouse assessed as change in blood glucose level at 31.2 mg/kg after 1 hr by oral glucose tolerance test (RVb= 10.3 %); format: functional
Mus musculus [25] = assay: Antidiabetic activity in streptozotocin-induced diabetic ICR mouse assessed as change in blood glucose level at 56.2 mg/kg after 1 hr by oral glucose tolerance test (RVb= 10.3 %); format: functional
Mus musculus [26] = assay: Antidiabetic activity in streptozotocin-induced diabetic ICR mouse assessed as change in blood glucose level at 31.2 mg/kg after 1.5 hrs by oral glucose tolerance test (RVb= 0.005 %); format: functional
Mus musculus [27] = assay: Antidiabetic activity in streptozotocin-induced diabetic ICR mouse assessed as change in blood glucose level at 56.2 mg/kg after 1.5 hrs by oral glucose tolerance test (RVb= 0.005 %); format: functional
Mus musculus [28] = assay: Antidiabetic activity in streptozotocin-induced diabetic ICR mouse assessed as change in blood glucose level at 31.2 mg/kg after 2 hrs by oral glucose tolerance test (RVb= -12.9 %); format: functional
Mus musculus [29] = assay: Antidiabetic activity in streptozotocin-induced diabetic ICR mouse assessed as change in blood glucose level at 56.2 mg/kg after 2 hrs by oral glucose tolerance test (RVb= -12.9 %); format: functional
Mus musculus [30] = organism: Mus musculus; assay: Antidiabetic activity in streptozotocin-induced diabetic ICR mouse assessed as decrease in blood glucose levels by oral glucose tolerance test

Activity [1]: Dose-dependent effect
SMILES: C[C@H]1O[C@H](O[C@H]2[C@H](O)[C@@H](O)[C@@H](O[C@H]3[C@H](O)[C@@H](O)C(O)O[C@@H]3CO)O[C@@H]2CO)[C@H](O)[C@@H](O)[C@@H]1N[C@H]1C=C(CO)[C@@H](O)[C@H](O)[C@H]1O (stereo partly specified) [ACARBOSE]
Activity (Mus musculus [2]): Active | Activity (Mus musculus [3]): -0.4% | Activity (Mus musculus [4]): 0.5% | Activity (Mus musculus [5]): 6.2% | Activity (Mus musculus [6]): 6.8%

Activity [1]: inactive
SMILES: COc1cc(/C=C/C(=O)O)ccc1O [FERULATE]
Activity (Mus musculus [7]): Active | Activity (Rattus norvegicus [8]): Active | Activity (Rattus norvegicus [9]): Active | fold change (FC) (L6): 2.98

SMILES: COc1ccc(Cl)cc1C(=O)NCCc1ccc(S(=O)(=O)NC(=O)NC2CCCCC2)cc1 [GLYBURIDE]
Activity (Mus musculus [10]): -42% | Activity (Mus musculus [11]): -65% | Activity (Mus musculus [12]): -69% | Activity (Mus musculus [13]): -68% | Activity (Mus musculus [14]): 42% | Activity (Mus musculus [15]): 3.8% | Activity (Mus musculus [16]): -10% | Activity (Mus musculus [17]): -21.5%

Activity [1]: inactive
SMILES: CCC/C=C1\OC(=O)C2=C1CCC=C2 [LIGUSTILIDE]
Activity (Mus musculus [10]): 42% | Activity (Mus musculus [11]): 25% | Activity (Mus musculus [12]): 7% | Activity (Mus musculus [13]): -8% | Activity (Mus musculus [18]): 40% | Activity (Mus musculus [19]): 14% | Activity (Mus musculus [20]): -3.5% | Activity (Mus musculus [21]): -16% | Activity (Mus musculus [14]): 13% | Activity (Mus musculus [22]): 17% | Activity (Mus musculus [23]): 25% | Activity (Mus musculus [15]): -14% | Activity (Mus musculus [24]): -6.3% | Activity (Mus musculus [25]): 17.1% | Activity (Mus musculus [16]): -19% | Activity (Mus musculus [26]): -12% | Activity (Mus musculus [27]): 2.1% | Activity (Mus musculus [17]): -15.6% | Activity (Mus musculus [28]): -10% | Activity (Mus musculus [29]): 6.5% | Activity (Mus musculus [30]): Dose-dependent effect
